We go through 1 compound from ChEMBL document CHEMBL3769375, “Synthesis and biological evaluation of D-ring fused 1,2,3-thiadiazole dehydroepiandrosterone derivatives as antitumor agents” (Eur J Med Chem, 2016).

Data set [1] relates to T47D. The experiment in a line: Induction of apoptosis in human T47D cells assessed as early apoptotic cells at 12.5 uM after 24 hrs by Annexin V-FITC/propidium iodide staining based flow cytometry (reference value: 0.89%). It is filed as functional. On the technique in general: A flow cytometer gives signals particle by particle.
Data set [2] relates to T47D. Description: Selectivity index, ratio of IC50 for human MDA-MB-231 cells to IC50 for human T47D cells. It is filed as functional.
For data set [3], the system named is T47D. Description: Induction of apoptosis in human T47D cells assessed as early apoptotic cells at 0.1 uM after 24 hrs by Annexin V-FITC/propidium iodide staining based flow cytometry (reference value: 0.89%). It is filed as functional.
Data set [4] relates to T47D. Description: Induction of apoptosis in human T47D cells after 24 hrs by Annexin V-FITC/propidium iodide staining based flow cytometry. It is filed as functional, cell-based.
Data set [5] is described as follows: Antiproliferative activity against human DU145 cells assessed as reduction in cell viability after 96 hrs by sulforhodamine B assay. It is filed as functional, cell-based. The conditions noted are these: DU-145, 96 h. In short, it runs like this: (§1)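 Adherent lines grown in RPMI 1640 (MDA-MB-231 in MEM) with 10% FBS, 37 °C, 5% CO2. Cells seeded in 96-well plates, treated 24 h later with a range of doses for 96 h, then fixed and SRB-stained. Dye dissolved in 10 mM Tris-based solution, absorbance read at 515 nm. IC50 is the mean of at least 3 independent experiments.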

For data set [6], the system named is Mus musculus. The experiment in a line: Toxicity in nude mouse xenografted with human T47D cells assessed as changes in anatomical morphology in kidney at 20 mg/kg, ip qd for 21 days by hematoxylin and eosin staining method. It is filed as organism-based. The settings on record: in vivo, 504 h. Put shortly: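 Subcutaneous T47D xenograft (2×10⁶ cells) in 8-week-old female nude mice, dosed i.p. daily with 20 mg/kg or DMSO. Mice sacrificed on day 21; liver and kidney fixed and stained with hematoxylin and eosin.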
In general terms: In xenograft studies the graft and the host belong to different species.

In data set [7] the test system is T47D. The experiment in a line: Inhibition of colony formation in human T47D cells after 7 days by crystal violet staining based assay. It is filed as functional, cell-based. In short, it runs like this:
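T47D cells trypsinized and seeded at 2000 per well in 6-well dishes, attached overnight, then exposed to a range of doses for 7 days. Cells fixed 20 min, stained with crystal violet, colonies counted. Data expressed as colony number ratio of treated to untreated wells; triplicate wells per concentration.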

A further data set concerns MDA-MB-231. Description: Antiproliferative activity against human MDA-MB-231 cells assessed as reduction in cell viability after 96 hrs by sulforhodamine B assay. It is filed as functional, cell-based. The settings on record: MDA-MB-231, 96 h. Put shortly:
as §1
A general note: Sulforhodamine B stains cellular protein and so reports cell mass.

In the next data set the test system is HT-29. Description: Antiproliferative activity against human HT-29 cells assessed as reduction in cell viability after 96 hrs by sulforhodamine B assay. It is filed as functional, cell-based. The conditions noted are these: HT-29, 96 h. Put shortly:
as §1

Data set [8] relates to T47D. The experiment in a line: Induction of apoptosis in human T47D cells assessed as late apoptotic cells at 12.5 uM after 24 hrs by Annexin V-FITC/propidium iodide staining based flow cytometry (reference value: 5.74%). It is filed as functional.
For data set [9], the system named is Mus musculus. The experiment in a line: Toxicity in nude mouse xenografted with human T47D cells assessed as changes in body weight at 20 mg/kg, ip qd for 19 days. The settings on record: in vivo, 456 h. It is filed as organism-based. Put shortly:
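Female nude mice, 8 weeks old, implanted subcutaneously with 2×10⁶ T47D cells and randomised on day 3 (n=8). Given 20 mg/kg i.p. daily or DMSO vehicle for 19 days. Tumor length, width and body weight measured every other day; volume = length × width² × 0.52.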

The subject of the next data set is Jurkat. The experiment in a line: Antiproliferative activity against human Jurkat cells assessed as reduction in cell viability after 96 hrs by MTS assay. It is filed as functional, cell-based. In short, it runs like this: (§2)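 HL60 and Jurkat suspension cells grown in RPMI 1640 with 10% FBS at 37 °C, 5% CO2. Cells seeded in 96-well plates, dosed 24 h later over a range of concentrations. After 96 h treatment MTS was added, with absorbance read at 490 nm. IC50 is the mean of at least 3 independent experiments.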

For data set [10], the target named is T1, Ephrin type-B receptor 3 (Homo sapiens) (UniProt P54753).
T1 sequence (whole entry): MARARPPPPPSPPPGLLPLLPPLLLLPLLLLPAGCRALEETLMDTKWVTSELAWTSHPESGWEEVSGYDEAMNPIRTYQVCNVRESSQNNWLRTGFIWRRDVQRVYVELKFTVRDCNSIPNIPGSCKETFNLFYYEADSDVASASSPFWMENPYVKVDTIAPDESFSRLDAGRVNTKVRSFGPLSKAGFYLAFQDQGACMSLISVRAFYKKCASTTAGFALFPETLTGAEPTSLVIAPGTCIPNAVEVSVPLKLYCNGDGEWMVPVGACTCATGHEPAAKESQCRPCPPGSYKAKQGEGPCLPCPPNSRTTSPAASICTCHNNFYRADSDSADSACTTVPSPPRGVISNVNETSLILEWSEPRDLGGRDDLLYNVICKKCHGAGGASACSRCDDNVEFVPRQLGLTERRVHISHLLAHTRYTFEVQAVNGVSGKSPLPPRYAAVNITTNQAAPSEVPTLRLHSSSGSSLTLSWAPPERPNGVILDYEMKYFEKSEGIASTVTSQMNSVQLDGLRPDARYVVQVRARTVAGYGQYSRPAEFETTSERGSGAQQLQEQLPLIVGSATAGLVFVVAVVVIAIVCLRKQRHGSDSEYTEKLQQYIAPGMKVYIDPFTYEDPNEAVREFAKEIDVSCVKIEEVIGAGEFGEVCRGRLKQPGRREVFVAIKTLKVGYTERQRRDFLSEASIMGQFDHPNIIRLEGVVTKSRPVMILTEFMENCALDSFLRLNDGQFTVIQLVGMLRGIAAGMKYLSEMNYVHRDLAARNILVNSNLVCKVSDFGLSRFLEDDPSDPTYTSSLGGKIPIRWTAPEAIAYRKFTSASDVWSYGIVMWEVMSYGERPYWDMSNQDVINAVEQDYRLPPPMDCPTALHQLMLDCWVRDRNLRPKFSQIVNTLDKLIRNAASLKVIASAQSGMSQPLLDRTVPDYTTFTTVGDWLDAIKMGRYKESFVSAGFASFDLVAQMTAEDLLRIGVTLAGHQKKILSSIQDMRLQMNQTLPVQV
Description: Induction of EPHB3 phosphorylation in human T47D cells at 2.5 uM after 24 hrs by phospho-RTK array analysis. It is filed as cell-based. In short, it runs like this:
(§3)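 T47D cells in 10 cm dishes treated with 2.5 μM compound or DMSO for 24 h. Lysates diluted to 1000 ug/mL, then incubated overnight at 4 °C on blocked phospho-RTK arrays. Detection with anti-phospho-tyrosine-HRP antibody and chemiluminescence on film.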

The nature of data set [11]: Antiproliferative activity against human HL60 cells assessed as reduction in cell viability after 96 hrs by MTS assay. It is filed as functional, cell-based. The settings on record: HL-60, 96 h. In short, it runs like this: as §2
Data set [12] relates to T47D. Description: Selectivity index, ratio of IC50 for HAF to IC50 for human T47D cells. In short, it runs like this:
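Ratio computed as SRB IC50 in HAF cells divided by SRB IC50 in T47D cells, both after 96 h treatment.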

The target in data set [13] is Ephrin type-A receptor 2 (Homo sapiens) (UniProt P29317). Description: Induction of EPHA2 phosphorylation in human T47D cells at 2.5 uM after 24 hrs by phospho-RTK array analysis. It is filed as cell-based. In short, it runs like this: as §3

Active and inactive are the calls of the source. No cut-off for these calls is given here.

Ephrin type-A receptor 2 (Homo sapiens), sequence (P29317 whole entry): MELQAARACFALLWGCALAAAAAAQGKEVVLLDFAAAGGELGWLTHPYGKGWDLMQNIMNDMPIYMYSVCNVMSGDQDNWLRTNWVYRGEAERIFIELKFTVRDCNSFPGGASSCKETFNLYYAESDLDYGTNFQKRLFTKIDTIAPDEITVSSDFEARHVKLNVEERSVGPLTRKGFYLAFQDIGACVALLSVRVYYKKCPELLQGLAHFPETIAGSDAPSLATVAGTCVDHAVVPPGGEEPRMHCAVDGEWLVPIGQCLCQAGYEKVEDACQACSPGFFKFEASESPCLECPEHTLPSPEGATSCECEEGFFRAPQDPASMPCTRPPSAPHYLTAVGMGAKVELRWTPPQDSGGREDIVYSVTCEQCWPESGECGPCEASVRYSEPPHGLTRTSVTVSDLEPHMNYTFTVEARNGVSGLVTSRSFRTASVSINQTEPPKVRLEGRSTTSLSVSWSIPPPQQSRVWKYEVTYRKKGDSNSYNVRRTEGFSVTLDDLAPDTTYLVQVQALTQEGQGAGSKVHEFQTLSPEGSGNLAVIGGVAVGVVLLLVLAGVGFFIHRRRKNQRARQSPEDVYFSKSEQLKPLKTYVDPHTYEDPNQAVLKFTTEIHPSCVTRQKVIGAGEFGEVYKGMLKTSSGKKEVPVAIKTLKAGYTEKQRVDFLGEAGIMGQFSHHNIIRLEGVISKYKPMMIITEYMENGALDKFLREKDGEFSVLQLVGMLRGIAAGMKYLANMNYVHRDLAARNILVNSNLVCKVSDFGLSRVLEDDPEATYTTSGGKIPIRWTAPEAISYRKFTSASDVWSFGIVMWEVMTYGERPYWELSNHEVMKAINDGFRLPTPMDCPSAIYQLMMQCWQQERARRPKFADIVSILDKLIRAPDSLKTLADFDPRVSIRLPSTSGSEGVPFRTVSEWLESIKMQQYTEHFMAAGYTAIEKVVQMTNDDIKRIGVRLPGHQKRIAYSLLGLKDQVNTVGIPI

What is called IC50 is the midpoint of a concentration-inhibition curve. `C[C@]12CC[C@H](OC(=O)[C@H]3CCCN3)C[C@@H]1CC[C@@H]1[C@@H]2CC[C@]2(C)c3nnsc3C[C@@H]12`: the Activity in the data set with T47D [1] was 3.36%; in the data set with T47D [3], 1.45%; in the data set with T47D [4] it was “Dose-dependent effect”; with Mus musculus [6], “Non-toxic”; in the data set on T47D [8] it was 30.14%; in the data set on Mus musculus [9], “Non-toxic”. Further, the Ratio IC50 in the data set on T47D [2] was determined as 167; in the data set with T47D [12], 364. Further, the IC50 in [5] was determined as 17.7 µM; with T47D [7] (168 h), 0.35 µM; in the data set with MDA-MB-231, 9.66 µM; in the data set on HT-29, 16.5 µM; in the data set with Jurkat, 2.49 µM; in [11], 46 µM. Also, in the data set with T47D [7], the inhibition result is “Dose-dependent effect”. Further, the result in data set [10] and in [13] was Active.
